# Measured values pooled from the literature.
# Each line is one published result; the experiments were not run side by side.
# Tumor necrosis factor receptor superfamily member 9: Tumor necrosis factor receptor superfamily member 9 (Homo sapiens, UniProt Q07011)
Compound,target,read-out,mode,method,notes,endpoint,value
COC(=O)[C@H](Cc1c[nH]cn1)NC(=O)CN(CC(=O)O)Cc1ccc2ccccc2c1,"Insulin-degrading enzyme (IDE, Homo sapiens, UniProt P14735)",enzyme activity,inhibitor,fluorescence,,IC50,1200 nM
Cc1cnc(-c2ccc(-c3ccc(NC(=O)Nc4c(F)cc(F)cc4F)cc3F)c3c2C(=O)NC3)[nH]1,"Myosin-IIIa (MYO3A, Homo sapiens, UniProt Q8NEV4)",binding,,competition with immobilised ligand,,Kd,13 nM
CNC(=O)c1cc2c(Oc3ccc(NC(=O)C4(C(=O)Nc5ccc(F)cc5)CC4)cc3)ccnc2cc1OC,"Hepatocyte growth factor receptor (MET, Homo sapiens, UniProt P08581)",enzyme activity,inhibitor,TR-FRET,,IC50,16.1 nM
c1cncc(-c2cccc(Nc3nccc(NC4CCCCC4)n3)c2)c1,"Tyrosine-protein kinase JAK3, JH1 (JAK3, Homo sapiens, UniProt P52333)",binding,,competition with immobilised ligand,,Kd,1300 nM
CCCC[C@@H]1NC(=O)[C@H](Cc2ccc(O)cc2)NC(=O)[C@@H]2CCCN2C(=O)[C@H](CC(=O)O)NC(=O)[C@H](C)NC(=O)[C@H](Cc2ccccc2)NC(=O)[C@@H]2CSCCC(=O)N3CN(CN(C3)C(=O)CCSC[C@@H](C(=O)N[C@@H](C)C(N)=O)NC1=O)C(=O)CCSC[C@H](NC(C)=O)C(=O)N[C@@H](CC(C)(C)C)C(=O)N1CCC[C@H]1C(=O)N[C@@H](CCCCNC(=O)CCc1cn(CC(=O)N[C@H]3CSCCC(=O)N4CN5CN(C4)C(=O)CCSC[C@H](NC(=O)[C@@H](CC(=O)O)NC(=O)[C@H](Cc4cccc6ccccc46)NC(=O)[C@@H]4CCCN4C3=O)C(=O)N[C@@H](CCSC)C(=O)N[C@@H](CCCCNC(=N)N)C(=O)N[C@@H](CC(=O)O)C(=O)N[C@@H](Cc3c[nH]c4ccccc34)C(=O)N[C@@H](CO)C(=O)N[C@@H]([C@@H](C)O)C(=O)N3CCC[C@H]3C(=O)N3C[C@H](O)C[C@H]3C(=O)N[C@@H](Cc3c[nH]c4ccccc34)C(=O)N[C@H](C(N)=O)CSCCC5=O)nn1)C(=O)N[C@H](C)C(=O)N1CCC[C@H]1C(=O)N[C@@H](Cc1ccc(O)cc1)C(=O)N2,Tumor necrosis factor receptor superfamily member 9,binding,,SPR,,Kd,12 nM
Cc1cc2nc3c(=O)[nH]c(=O)nc-3n(C[C@H](O)[C@H](O)[C@H](O)COP(=O)(O)OP(=O)(O)OC[C@H]3O[C@@H](n4cnc5c(N)ncnc54)[C@H](O)[C@@H]3O)c2cc1C,"Heat shock protein beta-1 (HSPB1, Homo sapiens, UniProt P04792)",binding,,,lysate,Kd,159 nM
Nc1nc2c(ncn2[C@@H]2O[C@H](COP(=O)(O)OP(=O)(O)OP(=O)(O)OC[C@H]3O[C@@H](n4cnc5c(=O)[nH]c(N)nc54)[C@H](O)[C@@H]3O)[C@@H](O)[C@H]2O)c(=O)[nH]1,"Gem-associated protein 5 (Homo sapiens, UniProt Q8TEQ6)",binding,,ITC,,Kd,140000 nM
CCCC[C@@H]1NC(=O)[C@H](Cc2ccc(O)cc2)NC(=O)[C@@H]2CCCN2C(=O)[C@H](CC(=O)O)NC(=O)[C@H](C)NC(=O)[C@H](Cc2ccccc2)NC(=O)[C@@H]2CSCCC(=O)N3CN(CN(C3)C(=O)CCSC[C@@H](C(=O)N[C@@H](CNC(=O)CCc3cn(CC(=O)N[C@H]4CSCCC(=O)N5CN6CN(C5)C(=O)CCSC[C@H](NC(=O)[C@@H](CC(=O)O)NC(=O)[C@H](Cc5cccc7ccccc57)NC(=O)[C@@H]5CCCN5C4=O)C(=O)N[C@@H](CCSC)C(=O)N[C@@H](CCCCNC(=N)N)C(=O)N[C@@H](CC(=O)O)C(=O)N[C@@H](Cc4c[nH]c5ccccc45)C(=O)N[C@@H](CO)C(=O)N[C@@H]([C@@H](C)O)C(=O)N4CCC[C@H]4C(=O)N4C[C@H](O)C[C@H]4C(=O)N[C@@H](Cc4c[nH]c5ccccc45)C(=O)N[C@H](C(N)=O)CSCCC6=O)nn3)C(N)=O)NC1=O)C(=O)CCSC[C@H](NC(C)=O)C(=O)N[C@@H](CC(C)(C)C)C(=O)N1CCC[C@H]1C(=O)N[C@@H](CCC(=O)O)C(=O)N[C@H](C)C(=O)N1CCC[C@H]1C(=O)N[C@@H](Cc1ccc(O)cc1)C(=O)N2,Tumor necrosis factor receptor superfamily member 9,binding,,SPR,,Kd,3.5 nM
CC(C)C[C@H](NC(=O)[C@H](Cc1ccccc1)NC(=O)[C@H](Cc1ccc(O)cc1)NC(=O)CNC(=O)[C@H](CCCNC(=N)N)NC(=O)[C@H](CO)NC(=O)[C@H](CCC(N)=O)NC(=O)[C@H](CO)NC(=O)[C@H](C)NC(=O)[C@H](Cc1ccccc1)NC(=O)[C@@H]1CCCN1C(=O)[C@H](CO)NC(=O)[C@H](CCC(N)=O)NC(=O)[C@H](Cc1ccccc1)NC(=O)[C@H](CCC(=O)O)NC(=O)[C@H](CCC(=O)O)NC(=O)[C@H](CC(=O)O)NC(=O)[C@@H](NC(=O)[C@H](CCCNC(=N)N)NC(=O)[C@@H](N)Cc1ccccc1)C(C)C)C(=O)N[C@@H](Cc1ccccc1)C(=O)N[C@@H](CCCNC(=N)N)C(=O)N1CCC[C@H]1C(=O)N[C@@H](CCCNC(=N)N)C(=O)N[C@@H](CC(N)=O)C(N)=O,"Neuromedin-U receptor 2 (NMUR2, Homo sapiens, UniProt Q9GZQ4)",inositol phosphate,agonist,TR-FRET,,EC50,0.17 nM
Cc1ccc(C)c(OCCCC(C)(C)C(=O)O)c1,"Peroxisome proliferator-activated receptor alpha (PPARA, Homo sapiens, UniProt Q07869)",reporter gene,agonist,luciferase,,EC50,201000 nM
CCCC[C@@H]1NC(=O)[C@H](Cc2ccc(O)cc2)NC(=O)[C@@H]2CCCN2C(=O)[C@H](CC(=O)O)NC(=O)[C@H](C)NC(=O)[C@H](Cc2ccccc2)NC(=O)[C@@H]2CSCCC(=O)N3CN(CN(C3)C(=O)CCSC[C@@H](C(=O)N[C@@H](C)C(N)=O)NC1=O)C(=O)CCSC[C@H](NC(C)=O)C(=O)N[C@@H](CC(C)(C)C)C(=O)N1CCC[C@H]1C(=O)N[C@@H](CCC(=O)O)C(=O)N[C@H](CCCCNC(=O)CCc1cn(CC(=O)N[C@H]3CSCCC(=O)N4CN5CN(C4)C(=O)CCSC[C@H](NC(=O)[C@@H](CC(=O)O)NC(=O)[C@H](Cc4cccc6ccccc46)NC(=O)[C@@H]4CCCN4C3=O)C(=O)N[C@@H](CCSC)C(=O)N[C@@H](CCCCNC(=N)N)C(=O)N[C@@H](CC(=O)O)C(=O)N[C@@H](Cc3c[nH]c4ccccc34)C(=O)N[C@@H](CO)C(=O)N[C@@H]([C@@H](C)O)C(=O)N3CCC[C@H]3C(=O)N3C[C@H](O)C[C@H]3C(=O)N[C@@H](Cc3c[nH]c4ccccc34)C(=O)N[C@H](C(N)=O)CSCCC5=O)nn1)C(=O)N1CCC[C@H]1C(=O)N[C@@H](Cc1ccc(O)cc1)C(=O)N2,Tumor necrosis factor receptor superfamily member 9,binding,,SPR,,Kd,9 nM
